Data reported in paper PMC9884082 (Journal of Medicinal Chemistry, 2023).
Where “and” joins values, the source holds several entries; their conditions need not be identical. Identical values can stand only once. Entries after “also recorded” stand apart in the source; their conditions may differ.

Legend:
[1] = system: colon cancer cell line HT-29 spheroids; assay: Spheroid inhibition assay; format: cell-based, human
Outline: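 HT-29 cells (≤6 passages) were seeded at 100–300 cells/well in low-adhesion plates. Medium was stem cell medium: DMEM:F12 with B27, 20 ng/mL EGF and 10 ng/mL FGF. After brief incubation, vehicle or test compound was added. After 3–7 days, spheroids of 50–150 μm were counted by phase-contrast microscopy as percent of vehicle. IC50 came from normalized sigmoidal regression; ≥3 replicates.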

[2] = system: HT-29 monolayer culture; assay: Cell proliferation; format: cell-based, human; details: MTT, 60-72 h
Outline: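 HT-29 cells kept as monolayers in DMEM:F-12 with 10% FBS and 1% penicillin/streptomycin, passaged before 70% confluence. About 2.5 × 10³ cells/well were incubated overnight (37 °C, 5% CO₂), then exposed to test compound for 60–72 h. MTT (5 mg/mL stock in PBS) was added for 2–3 h and crystals dissolved in DMSO. A590 was read and growth expressed as percent of vehicle; ≥3 replicates.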

[3] = system: intestinal crypt-derived organoids; assay: Ex vivo intestinal crypt-derived organoids from treated mice; format: in vivo
[4] = system: pooled normal human plasma; assay: Human plasma clotting time; format: biochemical; details: ∼34 to ∼68 s
Outline: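 APTT was run in a fibrometer by one-stage recalcification. Test compound was mixed with citrated pooled normal human plasma and prewarmed APTT reagent (ellagic acid). After 4 min at 37 °C, clotting was started with prewarmed 25 mM CaCl₂ and time to clot recorded. A quadratic trend line fitted to the data gave the concentration doubling clotting time.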

[5] = system: CD133+/CXCR4+ (Dual Hi) HT-29 xenografts; assay: Dual Hi HT-29 xenograft after FUOX enrichment, oral G2C or IP G2.2; format: in vivo, NCr nude mice; details: for tumor growth compared to vehicle: experiment 2, G2.2 100 mg/kg IP 3 times/week, G2C 100 mg/kg PO 5 times/week, 3 weeks
Outline: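 1 × 10⁵ CD133⁺/CXCR4⁺ HT-29 cells were injected subcutaneously into NCr nude mice. Palpable tumors received 50 mg/kg 5-FU plus 5 mg/kg oxaliplatin IP weekly for 3 weeks. Mice were randomized to vehicle or test compound 100 mg/kg PO 5 times/week for 3 weeks, or, in a second experiment, parent 100 mg/kg IP 3 times/week. Xenograft single cells were assessed for 1–3° spheroids. CD133/CXCR4/LGR5 cells were quantified by flow cytometry (30 min staining, 4 °C).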

[6] = system: HT-29 xenografts; assay: HT-29 xenograft after FUOX enrichment, IP G2C, FUOX or G2C+FUOX; format: in vivo, NCr nude mice
Outline: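 1 × 10⁶ unsorted HT-29 cells were injected subcutaneously into NCr nude mice. Palpable tumors received 25 mg/kg 5-fluorouracil plus 2 mg/kg oxaliplatin IP weekly for 3 weeks. Mice were randomized to vehicle, test compound 50 mg/kg IP three times/week (8 doses), continued 5-FU/oxaliplatin, or both. Tumor volume was followed to sacrifice (n = 2/group) and compared with vehicle.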

[7] = Mouse tail bleeding study; format: in vivo, wild-type ICR mice; details: IV; NSGMs 1–100 mg/kg, enoxaparin 224 μg/kg
[8] = system: colon xenografts; details: cited from earlier work
[9] = HT-29 spheroids, relative to G2.2

Q: Which results are given for `O=c1cc(-c2ccc(OS(=O)(=O)[O-])cc2)oc2cc(OS(=O)(=O)[O-])cc(OCC3CCC(COc4cc(OS(=O)(=O)[O-])cc5oc(-c6ccc(OS(=O)(=O)[O-])cc6)cc(=O)c45)CC3)c12.[Na+].[Na+].[Na+].[Na+]` (stereo not drawn) [MAD1, Sodium 4-Oxo-5-((4-(((4-oxo-7-(sulfonatooxy)-2-(4-(sulfonatooxy)phenyl)-4H-chromen-5-yl)oxy)methyl)cyclohexyl)methoxy)-2-(4-(sulfonatooxy)phenyl)-4H-chromen-7-yl Sulfate]?
A: fold weaker than G2.2 (spheroid potency) [1, 9]: about 1.6 fold; fold lower potency than MQD1 ([1]; eight (MQD1) to four (MAD1) sulfate groups): 11.4 fold; cytotoxicity under monolayer conditions [2]: did not display significant cytotoxicity

Q: What does the source list for `O=c1c(OS(=O)(=O)[O-])c(-c2ccc(OS(=O)(=O)[O-])cc2OS(=O)(=O)[O-])oc2cc(OS(=O)(=O)[O-])cc(OCC3CCC(COc4cc(OS(=O)(=O)[O-])cc5oc(-c6ccc(OS(=O)(=O)[O-])cc6OS(=O)(=O)[O-])c(OS(=O)(=O)[O-])c(=O)c45)CC3)c12.[Na+].[Na+].[Na+].[Na+].[Na+].[Na+].[Na+].[Na+]` (stereo not drawn) [MMD1, Sodium 4-(5-((4-(((2-(2,4-Bis(sulfonatooxy)phenyl)-4-oxo-3,7-bis(sulfonatooxy)-4H-chromen-5-yl)oxy)methyl)cyclohexyl)methoxy)-4-oxo-3,7-bis(sulfonatooxy)-4H-chromen-2-yl)-1,3-phenylene Bis(sulfate)]?
A: fold better than G2.2 (spheroid potency, IC50 gain) [1, 9]: 1.7 fold; cytotoxicity under monolayer conditions [2]: did not display significant cytotoxicity

Q: With `CC(C)CCC[C@@H](C)[C@H]1CC[C@H]2[C@@H]3CC=C4C[C@@H](OCCOc5cc(-c6oc7cc(OS(=O)(=O)[O-])cc(OCCCOc8cc(OS(=O)(=O)[O-])cc9oc(-c%10ccc(OS(=O)(=O)[O-])c(OS(=O)(=O)[O-])c%10)c(OS(=O)(=O)[O-])c(=O)c89)c7c(=O)c6OS(=O)(=O)[O-])ccc5OS(=O)(=O)[O-])CC[C@]4(C)[C@H]3CC[C@]12C.[Na+].[Na+].[Na+].[Na+].[Na+].[Na+].[Na+]` [G2C, Sodium 4-(5-(3-((2-(3-(2-(((8S,9S,10R,13R,14S,17R)-10,13-Dimethyl-17-((R)-6-methylheptan-2-yl)-2,3,4,7,8,9,10,11,12,13,14,15,16,17-tetradecahydro-1H-cyclopenta[a]phenanthren-3-yl)oxy)ethoxy)-4-(sulfonatooxy)phenyl)-4-oxo-3,7-bis(sulfonatooxy)-4H-chromen-5-yl)oxy)propoxy)-4-oxo-3,7-bis(sulfonatooxy)-4H-chromen-2-yl)-1,2-phenylene Bis(sulfate)] as the molecule, how does the “ex vivo growth of organoids derived from intestinal crypts” value ([3]; after IP G2C 50 mg/kg alone or with FUOX) read?
A: did not inhibit ex vivo growth of organoids derived from intestinal crypts

Q: And the “intestinal crypt-derived organoid growth” value ([3]; after oral G2C 100 mg/kg 5 times/week for 3 weeks)?
A: did not reduce intestinal crypt-derived organoid growths

Q: What about the “concentration required for 2-fold increase in APTT” value [4] of the same molecule?
A: ~300 µM

Q: And the “cytotoxicity under monolayer conditions” value [2]?
A: significantly cytotoxic at ∼100 μM

Q: And the animal weight ([5]; daily oral G2C)?
A: did not lose weight

Q: And the “bleeding at the site of injection or in organs” value ([5]; daily oral G2C)?
A: no obvious sign of major bleeding

Q: What about the “3° spheroid formation from xenograft-derived cells” value ([5]; experiment 1, G2C 100 mg/kg PO) of the same molecule?
A: significantly inhibited

Q: What about the “Dual Hi cell-induced tumor growth” value ([5]; experiment 1, G2C 100 mg/kg PO 5 times/week for 3 weeks) of the same molecule?
A: significantly inhibited Dual Hi cell-induced tumor growth

Q: And the “tumor growth compared to vehicle” value [5]?
A: seemed to reduce tumor growth; also recorded: higher growth inhibition

Q: And the “proportion of CD133+/CXCR4+ (Dual Hi) and LGR5 cells in xenografts” value ([5]; flow cytometry, oral G2C)?
A: significantly lower

Q: And the “blood chemistry compared to vehicle” value ([5]; oral G2C)?
A: did not produce any significant change in blood chemistry

Q: What about the “inhibition of xenografts compared to vehicle” value ([6]; G2C 50 mg/kg IP (Figure 6B)) of the same molecule?
A: 30%

Q: And the animal weight ([6]; G2C 50 mg/kg IP alone or with FUOX)?
A: no significant change in animal weight

Q: What about the “expression of DCAMKL1 and BMI-1 in xenograft lysate” value ([6]; Western blots) of the same molecule?
A: inhibition in the expression of DCAMKL1 (CSC marker) and BMI-1 (self-renewal marker)

Q: What about the “3 and 4° spheroid formation from xenograft-derived cells” value ([6]; ex vivo in CSC media, compared to vehicle) of the same molecule?
A: significant inhibition of self-renewing CSCs

Q: And the “blood loss, tail bleeding” value [7]?
A: did not exhibit much tail bleeding phenotype

Q: Which results are given for `CC(C)CCC[C@@H](C)[C@H]1CC[C@H]2[C@@H]3CC=C4C[C@@H](OCCCCCCCCOc5cc(-c6oc7cc(OS(=O)(=O)[O-])cc(OCCCOc8cc(OS(=O)(=O)[O-])cc9oc(-c%10ccc(OS(=O)(=O)[O-])c(OS(=O)(=O)[O-])c%10)c(OS(=O)(=O)[O-])c(=O)c89)c7c(=O)c6OS(=O)(=O)[O-])ccc5OS(=O)(=O)[O-])CC[C@]4(C)[C@H]3CC[C@]12C.[Na+].[Na+].[Na+].[Na+].[Na+].[Na+].[Na+]` [G8C, Sodium 4-(5-(3-((2-(3-((8-(((8S,9S,10R,13R,14S,17R)-10,13-Dimethyl-17-((R)-6-methylheptan-2-yl)-2,3,4,7,8,9,10,11,12,13,14,15,16,17-tetradecahydro-1H-cyclopenta[a]phenanthren-3-yl)oxy)octyl)oxy)-4-(sulfonatooxy)phenyl)-4-oxo-3,7-bis(sulfonatooxy)-4H-chromen-5-yl)oxy)propoxy)-4-oxo-3,7-bis(sulfonatooxy)-4H-chromen-2-yl)-1,2-phenylene Bis(sulfate)]?
A: concentration required for 2-fold increase in APTT [4]: ~37 µM; cytotoxicity under monolayer conditions [2]: significantly cytotoxic at ∼100 μM; blood loss, tail bleeding [7]: did not exhibit much tail bleeding phenotype

Q: Which “fold better than G2.2 (spheroid potency, IC50 gain)” value [1, 9] does the source give for `O=c1c(OS(=O)(=O)[O-])c(-c2ccc(OS(=O)(=O)[O-])c(OS(=O)(=O)[O-])c2)oc2cc(OS(=O)(=O)[O-])cc(OCC3CCC(COc4cc(OS(=O)(=O)[O-])cc5oc(-c6ccc(OS(=O)(=O)[O-])c(OS(=O)(=O)[O-])c6)c(OS(=O)(=O)[O-])c(=O)c45)CC3)c12.[Na+].[Na+].[Na+].[Na+].[Na+].[Na+].[Na+].[Na+]` (stereo not drawn) [MQD1, Sodium 4-(5-((4-(((2-(3,4-Bis(sulfonatooxy)phenyl)-4-oxo-3,7-bis(sulfonatooxy)-4H-chromen-5-yl)oxy)methyl)cyclohexyl)methoxy)-4-oxo-3,7-bis(sulfonatooxy)-4H-chromen-2-yl)-1,2-phenylene Bis(sulfate)] here?
A: 7.3 fold and ~9 fold

Q: What about the “cytotoxicity under monolayer conditions” value [2] of the same molecule?
A: did not display significant cytotoxicity

Q: Which “concentration required for 2-fold increase in APTT” value [4] does the source give for enoxaparin [reference compound] here?
A: 3 µM

Q: And the “blood loss, tail bleeding” value [7]?
A: significantly higher blood loss

Q: Which results are given for `O=c1c(OS(=O)(=O)[O-])c(-c2ccc(OS(=O)(=O)[O-])c(OS(=O)(=O)[O-])c2)oc2cc(OS(=O)(=O)[O-])cc(OCCCOc3cc(OS(=O)(=O)[O-])cc4oc(-c5ccc(OS(=O)(=O)[O-])c(OS(=O)(=O)[O-])c5)c(OS(=O)(=O)[O-])c(=O)c34)c12.[Na+].[Na+].[Na+].[Na+].[Na+].[Na+].[Na+].[Na+]` [G2.2, Sodium 4-(5-(3-((2-(3,4-Bis(sulfonatooxy)phenyl)-4-oxo-3,7-bis(sulfonatooxy)-4H-chromen-5-yl)oxy)propoxy)-4-oxo-3,7-bis(sulfonatooxy)-4H-chromen-2-yl)-1,2-phenylene Bis(sulfate)]?
A: concentration required for 2-fold increase in APTT [4]: 900 µM; expression of BMI-1 (CSC self-renewal marker) [8]: significant reduction in the expression of BMI-1; expression of colon CSC markers [8]: inhibited the expression of CD133^+, CXCR4^+, DCAMLK1, and/or LGR5 markers; growth of colon xenografts and toxicity ([8]; parenterally administered): inhibits the growth of colon xenografts without any toxicity to vital organs or bleeding consequences; tumor growth compared to vehicle [5]: seemed to reduce tumor growth
